# Calls of active or inactive are those of the source. The calls are words filed in the database; no cut-off is given here.
# Assays:
# Streptococcus pyogenes = experiment: Antimicrobial activity against penicillin-resistant Streptococcus pyogenes after 24 hrs by broth microdilution assay in presence of 25% human serum; type: functional
# Method in brief: (§1)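 Bacterial NCCLS broth microdilution run in medium with 25% heat-inactivated, filter-sterilized normal human serum. Compounds were taken up in sterile DMSO and diluted in medium immediately before use. MIC was the lowest concentration with no visible growth (optically clear). Assays were repeated on separate days.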
# Nakaseomyces glabratus = experiment: Antimicrobial activity against Candida glabrata after 48 hrs by broth microdilution assay in presence of 25% human serum; type: functional
# Method in brief: (§2)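 For yeasts, NCCLS broth microdilution was run in medium supplemented with 25% heat-inactivated, filter-sterilized normal human serum. Compounds were reconstituted in sterile DMSO and diluted in medium just before the assay. MIC was the lowest concentration giving optically clear wells.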
# Enterococcus faecalis [1] = experiment: Antimicrobial activity against Enterococcus faecalis ATCC 29212 after 24 hrs by broth microdilution assay in presence of 25% human serum; type: functional; details: ATCC 29212, 24 h
# Method in brief: as §1, with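 “Bacteria were tested by NCCLS” for “Bacterial NCCLS”, “microdilution” for “microdilution run”, “medium containing” for “medium with”, “were dissolved” for “were taken up”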
# Candida albicans [2] = experiment: Antimicrobial activity against Candida albicans ATCC 90028 after 48 hrs by broth microdilution assay in presence of 25% human serum; type: functional; details: ATCC 90028, 48 h; method in brief: as §2
# SF-268 = experiment: Cytotoxicity against human SF268 cells after 48 hrs by SRB assay; type: functional; details: SF-268, 48 h
# Staphylococcus aureus [3] = experiment: Antimicrobial activity against Staphylococcus aureus ATCC 29213 after 24 hrs by broth microdilution assay in presence of 25% human serum; type: functional; details: ATCC 29213, 24 h
# Method in brief: as §1, with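 “Bacteria were tested by NCCLS” for “Bacterial NCCLS”, “microdilution” for “microdilution run”, “medium containing” for “medium with”, “were dissolved” for “were taken up”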
# Micrococcus luteus [4] = experiment: Antimicrobial activity against Micrococcus luteus Presque Isle 456 after 24 hrs by broth microdilution assay; type: functional
# Method in brief: (§3)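 Bacterial MICs were determined by NCCLS broth microdilution. Compounds were dissolved in a small volume of sterile DMSO and diluted in the appropriate medium just before testing. MIC was the lowest concentration giving no visible growth (optically clear). Assays were repeated on separate days.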
# Cryptococcus neoformans [5] = experiment: Antimicrobial activity against fluconazole-resistant Cryptococcus neoformans after 48 hrs by broth microdilution assay in presence of 25% human serum; type: functional
# NCI-H460 = experiment: Cytotoxicity against human NCI-H460 cells after 48 hrs by SRB assay; type: functional; details: NCI-H460, 48 h
# Neisseria gonorrhoeae [6] = experiment: Antimicrobial activity against Neisseria gonorrhoeae ATCC 49226 after 24 hrs by broth microdilution assay in presence of 25% human serum; type: functional; details: ATCC 49226, 24 h
# Method in brief: as §1, with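 “Bacteria were tested by NCCLS” for “Bacterial NCCLS”, “microdilution” for “microdilution run”, “medium containing” for “medium with”, “were dissolved” for “were taken up”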
# DU-145 = experiment: Cytotoxicity against human DU145 cells after 48 hrs by SRB assay; type: functional; details: DU-145, 48 h
# Streptococcus pneumoniae [7] = experiment: Antimicrobial activity against Streptococcus pneumoniae ATCC 6303 after 24 hrs by broth microdilution assay in presence of 25% human serum; type: functional; details: ATCC 6303, 24 h
# Method in brief: as §1, with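 “Bacteria were tested by NCCLS” for “Bacterial NCCLS”, “microdilution” for “microdilution run”, “medium containing” for “medium with”, “were dissolved” for “were taken up”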
# Rhodococcus sp. = experiment: Antimicrobial activity against Rhodococcus sp. after 24 hrs by broth microdilution assay in presence of 25% human serum; type: functional; details: Rhodococcus sp. (in: high G+C Gram-positive bacteria)
# Method in brief: as §1, with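 “Bacteria were tested by NCCLS” for “Bacterial NCCLS”, “microdilution” for “microdilution run”, “medium containing” for “medium with”, “were dissolved” for “were taken up”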
# Enterobacter cloacae [8] = experiment: Antimicrobial activity against Enterobacter cloacae ATCC 13047 at 64 ug/mL after 24 hrs by broth microdilution assay; type: functional, organism-based
# Enterobacter cloacae [9] = experiment: Antimicrobial activity against Enterobacter cloacae ATCC 13047 after 24 hrs by broth microdilution assay in presence of 25% human serum; type: functional; details: ATCC 13047, 24 h
# Method in brief: as §1, with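 “Bacteria were tested by NCCLS” for “Bacterial NCCLS”, “microdilution” for “microdilution run”, “medium containing” for “medium with”, “were dissolved” for “were taken up”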
# P388 = experiment: Cytotoxicity against mouse P388 cells; type: functional; details: read-out: ED50 (the source's name)
# KM-20L2 = experiment: Cytotoxicity against human KM20L2 cells after 48 hrs by SRB assay; type: functional; details: KM-20L2, 48 h
# Cryptococcus neoformans [10] = experiment: Antimicrobial activity against Cryptococcus neoformans ATCC 90122 after 24 hrs by broth microdilution assay; type: functional; details: ATCC 90112, 24 h, in the assay text read “ATCC 90112” for “ATCC 90122”
# Method in brief: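 Yeasts were tested by NCCLS broth microdilution. Compounds were dissolved in a small volume of sterile DMSO and diluted in the appropriate medium immediately before testing. MIC was the lowest concentration inhibiting all visible growth (optically clear). Assays were repeated on separate days.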
# BXPC-3 = experiment: Cytotoxicity against human BxPC3 cells after 48 hrs by SRB assay; type: functional; details: BXPC-3, 48 h
# Micrococcus luteus [11] = experiment: Antimicrobial activity against Micrococcus luteus Presque Isle 456 after 24 hrs by broth microdilution assay in presence of 25% human serum; type: functional
# Method in brief: as §1, with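 “Bacteria were tested by NCCLS” for “Bacterial NCCLS”, “microdilution” for “microdilution run”, “medium containing” for “medium with”, “were dissolved” for “were taken up”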
# Escherichia coli [12] = experiment: Antimicrobial activity against Escherichia coli ATCC 25922 after 24 hrs by broth microdilution assay in presence of 25% human serum; type: functional; details: ATCC 25922, 24 h
# Method in brief: as §1, with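 “Bacteria were tested by NCCLS” for “Bacterial NCCLS”, “microdilution” for “microdilution run”, “medium containing” for “medium with”, “were dissolved” for “were taken up”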
# [13] = system: Stenotrophomonas maltophilia; experiment: Antimicrobial activity against Stenotrophomonas maltophilia ATCC 13637 after 24 hrs by broth microdilution assay in presence of 25% human serum; type: functional; details: ATCC 13637, 24 h
# Method in brief: as §1, with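 “Bacteria were tested by NCCLS” for “Bacterial NCCLS”, “microdilution” for “microdilution run”, “medium containing” for “medium with”, “were dissolved” for “were taken up”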
# MCF7 = experiment: Cytotoxicity against human MCF7 cells after 48 hrs by SRB assay; type: functional; details: MCF7, 48 h
# Neisseria gonorrhoeae [14] = experiment: Antimicrobial activity against Neisseria gonorrhoeae ATCC 49226 at 64 ug/mL after 24 hrs by broth microdilution assay; type: functional; details: ATCC 49226, 24 h
# Staphylococcus aureus [15] = experiment: Antimicrobial activity against methicillin-resistant Staphylococcus aureus after 24 hrs by broth microdilution assay in presence of 25% human serum; type: functional; method in brief: as §1
# Staphylococcus aureus [16] = experiment: Antimicrobial activity against Staphylococcus aureus ATCC 29213 after 24 hrs by broth microdilution assay; type: functional; details: ATCC 29213, 24 h; method in brief: as §3
# Cryptococcus neoformans [17] = experiment: Antimicrobial activity against Cryptococcus neoformans ATCC 90122 after 24 hrs by broth microdilution assay in presence of 25% human serum; type: functional; details: ATCC 90112, 24 h, in the assay text read “ATCC 90112” for “ATCC 90122”; method in brief: as §2
# [18] = system: Staphylococcus epidermidis; experiment: Antimicrobial activity against Staphylococcus epidermidis ATCC 49461 after 24 hrs by broth microdilution assay in presence of 25% human serum; type: functional; details: ATCC 49461, 24 h
# Method in brief: as §1, with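 “Bacteria were tested by NCCLS” for “Bacterial NCCLS”, “microdilution” for “microdilution run”, “medium containing” for “medium with”, “were dissolved” for “were taken up”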
# Streptococcus pneumoniae [19] = experiment: Antimicrobial activity against penicillin-resistant Streptococcus pneumoniae after 24 hrs by broth microdilution assay in presence of 25% human serum; type: functional; method in brief: as §1
# [20] = system: Stenotrophomonas maltophilia; experiment: Antimicrobial activity against Stenotrophomonas maltophilia ATCC 13637 at 64 ug/mL after 24 hrs by broth microdilution assay; type: functional, organism-based
# Enterococcus faecalis [21] = experiment: Antimicrobial activity against Enterococcus faecalis ATCC 29212 after 24 hrs by broth microdilution assay; type: functional; details: ATCC 29212, 24 h; method in brief: as §3
# Enterococcus faecium = experiment: Antimicrobial activity against vancomycin-resistant Enterococcus faecium after 24 hrs by broth microdilution assay in presence of 25% human serum; type: functional; method in brief: as §1
# Candida albicans [22] = experiment: Antimicrobial activity against Candida albicans ATCC 90028 at 64 ug/mL after 48 hrs by broth microdilution assay; type: functional, organism-based
# Streptococcus pneumoniae [23] = experiment: Antimicrobial activity against Streptococcus pneumoniae ATCC 6303 after 24 hrs by broth microdilution assay; type: functional; details: ATCC 6303, 24 h; method in brief: as §3
# Escherichia coli [24] = experiment: Antimicrobial activity against Escherichia coli ATCC 25922 at 64 ug/mL after 24 hrs by broth microdilution assay; type: functional, organism-based
smiles,measurement,setting,value
CO[C@H]1C[C@H]2C(C)(C)CCC[C@]2(C)c2ccc(O)c(C(C)C)c21 [NOOTKASTATIN 1],MIC,Streptococcus pyogenes,> 64 µg/mL
same,MIC,Nakaseomyces glabratus,> 64 µg/mL
same,MIC,Enterococcus faecalis [1],> 64 µg/mL
same,MIC,Candida albicans [2],> 64 µg/mL
same,GI50,SF-268,0.85 µg/mL
same,MIC,Staphylococcus aureus [3],> 64 µg/mL
same,MBC,Micrococcus luteus [4],8 µg/mL
same,MIC,Micrococcus luteus [4],2 µg/mL
same,MIC,Cryptococcus neoformans [5],> 64 µg/mL
same,GI50,NCI-H460,0.75 µg/mL
same,MIC,Neisseria gonorrhoeae [6],> 64 µg/mL
same,GI50,DU-145,1.1 µg/mL
same,MIC,Streptococcus pneumoniae [7],> 64 µg/mL
same,MIC,Rhodococcus sp.,> 64 µg/mL
same,Activity,Enterobacter cloacae [8],inactive
same,MIC,Enterobacter cloacae [9],> 64 µg/mL
same,EC50,P388,1.5 µg/mL
same,GI50,KM-20L2,0.98 µg/mL
same,MIC,Cryptococcus neoformans [10],64 µg/mL
same,GI50,BXPC-3,2.1 µg/mL
same,MIC,Micrococcus luteus [11],> 64 µg/mL
same,MIC,Escherichia coli [12],> 64 µg/mL
same,MIC,[13],> 64 µg/mL
same,GI50,MCF7,2 µg/mL
same,MBC,Neisseria gonorrhoeae [14],4 µg/mL
same,MIC,Neisseria gonorrhoeae [14],2 µg/mL
same,MIC,Staphylococcus aureus [15],> 64 µg/mL
same,MBC,Staphylococcus aureus [16],32 µg/mL
same,MIC,Staphylococcus aureus [16],8 µg/mL
same,MIC,Cryptococcus neoformans [17],> 64 µg/mL
same,MIC,[18],> 64 µg/mL
same,MIC,Streptococcus pneumoniae [19],> 64 µg/mL
same,Activity,[20],inactive
same,MBC,Enterococcus faecalis [21],16 µg/mL
same,MIC,Enterococcus faecalis [21],4 µg/mL
same,MIC,Enterococcus faecium,> 64 µg/mL
same,Activity,Candida albicans [22],inactive
same,MBC,Streptococcus pneumoniae [23],64 µg/mL
same,MIC,Streptococcus pneumoniae [23],64 µg/mL
same,Activity,Escherichia coli [24],inactive
